The source of these data is ChEMBL document CHEMBL4706532, “New Seco-DSP derivatives as potent chemosensitizers” (Eur J Med Chem, 2020).

Structures are written as SMILES.

Series [1] has as its system A2780/Taxol. Description: Cytotoxicity against human A2780T cells assessed as reduction in cell viability at 10 uM incubated for 48 hrs by MTT assay. The format is cell-based. In outline: (§1)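 Cells plated at 3~5 × 10^3 per well and allowed 24 h before exposure to compound or DMSO (negative control) for 48 h. A2780/T and KB-VIN were grown in DMEM/F12 with 10% FBS, and HUVEC, HOSEC and T29 in RPMI-1640 with 10% FBS, all at 37 °C under 5% CO₂. MTT was added for 4 h, formazan dissolved in DMSO and absorbance read at 490 nm. Inhibition was calculated relative to DMSO and blank.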

Series [2] is described as follows: Cytotoxicity against human HOSEC cells assessed as reduction in cell viability at 10 uM incubated for 48 hrs by MTT assay. The series is classed as cell-based. The note with it: hose. In outline:
as §1

A short description of series [3]: Cytotoxicity against human T29 cells assessed as reduction in cell viability at 10 uM incubated for 48 hrs by MTT assay. The format is cell-based. The settings on record: t29, 48 h. The essentials: as §1
Series [4] deals with HUVEC. Description: Cytotoxicity against human HUVEC cells assessed as reduction in cell viability at 10 uM incubated for 48 hrs by MTT assay. The series is classed as cell-based. The essentials: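 Cells plated at 3~5 × 10^3 per well and allowed 24 h before exposure to compound or DMSO (negative control) for 48 h. MTT was added for 4 h, formazan dissolved in DMSO and absorbance read at 490 nm. Inhibition was calculated relative to DMSO and blank.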

Series [5] in a line: Reversal of multidrug resistance activity in P-gp overexpressing human A2780T cells assessed as potentiation of PTX-induced cytotoxicity by measuring reversal ratio at 10 uM incubated for 48 hrs in presence of paclitaxel by MTT assay. The format is functional, A2780/Taxol. The essentials: (§2)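 Resistant cells were plated at 3~5 × 10^3 per well, given 24 h, then co-treated with test compound plus a range of anticancer drug concentrations (PTX for A2780/T, VCR for KB-VIN, cisplatin for A2780/CDDP) or DMSO for 48 h. Read-out was by MTT, 4 h at 37 °C, with absorbance at 490 nm. Reversal ratio = IC50 (drug alone) / IC50 (drug with compound).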

Series [6] can be described thus: Cytotoxicity against human KB-VIN cells assessed as reduction in cell viability at 10 uM incubated for 48 hrs by MTT assay. The series is classed as cell-based. The essentials: as §1
The nature of series [7]: Reversal of multidrug resistance activity in P-gp overexpressing human KB-VIN cells assessed as potentiation of VCR-induced cytotoxicity by measuring reversal ratio at 10 uM incubated for 48 hrs in presence of VCR by MTT assay. The format is functional. The essentials: as §2

With `CCc1cc(=O)c2ccc(OC)c(COC(=O)Cc3cc(OC)c(OC)c(OC)c3)c2o1`, the Activity result was “Toxic” in series [1], “Non-Toxic” in series [2], “Non-Toxic” in series [3] and “Non-Toxic” in series [4]. Further, the Ratio in series [5] turned out to be 54.

With `CCc1cc(=O)c2ccc(OC)c(COC(=O)Cc3ccc(Cl)cc3)c2o1`, the Activity result in series [1], in series [2], in series [3] and in series [4] was “Non-Toxic” throughout. Moreover, in series [5], the Ratio was 89.

For `CCc1cc(=O)c2ccc(OC)c(COC(=O)Cc3ccccc3C)c2o1`, the Activity result in series [1], in series [2], in series [3] and in series [4] was “Non-Toxic” throughout. Moreover, in series [5], the Ratio came to 99.

Regarding `CCc1cc(=O)c2ccc(OC)c(COC(=O)c3ccc(C(C)(C)C)cc3)c2o1`, the Activity entry in series [1] is “Toxic”; in series [2] it was “Non-Toxic”; in series [3], “Non-Toxic”; in series [4], “Non-Toxic”. In addition, the Ratio in series [5] stood at 158.

In the case of `CCc1cc(=O)c2ccc(OC)c(COC(=O)c3c(F)cccc3F)c2o1`, the Activity entry in series [1], in series [2], in series [3] and in series [4] was “Non-Toxic” each time. Further, in series [5], the Ratio stood at 43.

`CCCc1ccc(C(=O)OCc2c(OC)ccc3c(=O)cc(CC)oc23)cc1`: the Activity entry in series [1] is listed as “Toxic”; in series [2] it was “Non-Toxic”; in series [3], “Non-Toxic”; in series [4], “Non-Toxic”. The Ratio in series [5] is 36.

Turning to `CCc1cc(=O)c2ccc(OC)c(COC(=O)c3ccc(OC)c(OC)c3)c2o1`, the Activity result in series [1] is “Toxic”; in series [6] it was “Non-Toxic”; in series [2], “Non-Toxic”; in series [3], “Non-Toxic”; in series [4], “Non-Toxic”. Besides, the Ratio came out at 260 in series [5] and 105 in series [7].

For the compound `CCc1cc(=O)c2ccc(OC(C)C)c(COC(=O)c3ccc(C#N)cc3)c2o1`, the Activity result in series [1] was “Toxic”; in series [2] it was “Non-Toxic”; in series [3] it was “Non-Toxic”; in series [4] it was “Non-Toxic”. Also, the Ratio in series [5] is listed as 10.

Turning to `CCc1cc(=O)c2ccc(OC)c(COC(=O)/C=C/c3ccc(Cl)cc3)c2o1`, the Activity entry in series [1], in series [2], in series [3] and in series [4] was “Non-Toxic” throughout. The Ratio in series [5] came to 53.

For `CCc1cc(=O)c2ccc(OC)c(COC(=O)c3cc(OC)c(OC)cc3OC)c2o1`, the Activity result in series [1], in series [6], in series [2], in series [3] and in series [4] was “Non-Toxic” throughout. Moreover, the results for the Ratio in series [5] and in series [7] were 284 and 579, respectively.

With `CCc1cc(=O)c2ccc(OC)c(COC(=O)c3ccc(N)c(C)c3)c2o1`, the Activity entry in series [1], in series [2], in series [3] and in series [4] was “Non-Toxic” each time. The Ratio in series [5] stood at 177.

With `CCc1cc(=O)c2ccc(OC)c(COC(=O)c3ccc(C#N)cc3)c2o1`, the Activity entry in series [1] is given as “Non-Toxic”; in series [2] it was “Toxic”; in series [3], “Toxic”; in series [4], “Non-Toxic”. For the same compound, the Ratio in series [5] is 8.

As to `CCc1cc(=O)c2ccc(OC)c(COC(=O)c3cc([N+](=O)[O-])ccc3Cl)c2o1`, the Activity entry in series [1], in series [2], in series [3] and in series [4] was “Non-Toxic” each time. Moreover, in series [5], the Ratio is 57.

As to `CCc1cc(=O)c2ccc(OC)c(COC(=O)c3cccc(OC)c3)c2o1`, the Activity entry in series [1], in series [2], in series [3] and in series [4] was “Non-Toxic” throughout. For the same compound, the Ratio in series [5] came out at 147.

In the case of `CCOc1ccc2c(=O)cc(CC)oc2c1COC(=O)c1ccc(C#N)cc1`, the Activity result in series [1] was “Toxic”; in series [2], “Non-Toxic”; in series [3], “Non-Toxic”; in series [4], “Non-Toxic”. The Ratio in series [5] stood at 20.

`CCc1cc(=O)c2ccc(OC)c(COC(=O)c3ccccc3[N+](=O)[O-])c2o1`: the Activity entry in series [1], in series [2], in series [3] and in series [4] was “Non-Toxic” each time. Also, in series [5], the Ratio was determined as 172.

As to `CCc1cc(=O)c2ccc(OC)c(COC(=O)/C=C/c3ccc(OC)cc3)c2o1`, the Activity result in series [1] was “Toxic”; in series [6], “Non-Toxic”; in series [2], “Toxic”; in series [3], “Toxic”; in series [4], “Non-Toxic”. The Ratio in series [5] came out at 414; in series [7], 420.

On to `CCCCCc1ccc(C(=O)OCc2c(OC)ccc3c(=O)cc(CC)oc23)cc1`, for which the Activity entry in series [1], in series [2], in series [3] and in series [4] was “Non-Toxic” each time. The Ratio in series [5] is recorded as 173.

`CCc1cc(=O)c2ccc(OC)c(COC(=O)/C=C/c3ccccc3)c2o1`: the Activity result in series [1], in series [6], in series [2], in series [3] and in series [4] was “Non-Toxic” each time. Moreover, the results for the Ratio in series [5] and in series [7] were 427 and 343, respectively.

With `CCc1cc(=O)c2ccc(OC)c(COC(=O)c3ccc(Cl)cc3Cl)c2o1`, the Activity entry in series [1], in series [2], in series [3] and in series [4] was “Non-Toxic” throughout. Moreover, the Ratio in series [5] is on record as 126.

Regarding `CCc1cc(=O)c2ccc(OC)c(COC(=O)c3ccccc3Br)c2o1`, the Activity entry is on record as “Toxic” in series [1], “Non-Toxic” in series [2], “Non-Toxic” in series [3] and “Non-Toxic” in series [4]. For the same compound, the Ratio in series [5] is given as 23.

As for `CCc1cc(=O)c2ccc(OC)c(COC(=O)c3ccc(Cl)c([N+](=O)[O-])c3)c2o1`, the Activity result in series [1] is “Non-Toxic”; in series [2], “Toxic”; in series [3], “Toxic”; in series [4], “Non-Toxic”. In series [5], the Ratio was found to be 14.

Turning to `CCc1cc(=O)c2ccc(OC)c(COC(=O)c3ccc(F)cc3)c2o1`, the Activity entry in series [1], in series [2], in series [3] and in series [4] was “Non-Toxic” in each case. Further, in series [5], the Ratio is recorded as 53.
